SENP6 block = blocks the human protease SENP6; 330,000 compounds, 1.8% hits; inhibition, % at 10 µM; AID 2599; Recombinant SENP6 catalytic domain, aminoluciferin luminescence; Q9GZR1;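 active means inhibition above about 50% at the single tested dose, limit read from the data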
SENP7 inh = inhibitors of human SENP7 protease. Q9BQF6. recombinant SENP7, Z-RLRGG-aminoluciferin luminescence, 40 min. inhibition, % at 5 µM. 330,000 compounds, 1.5% hits. AID 434973;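 active means inhibition above about 50% at the single test dose, limit read from the data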
SENP8 block-1 = blocks the human protease SENP8. purified SENP8, Z-RLRGG-aminoluciferin cleavage, luminescence. inhibition, % at 10 µM. 330,000 compounds, 1.2% hits; in the data active means inhibition above about 50%
Target sequence (Q96LD8 whole entry, looked up): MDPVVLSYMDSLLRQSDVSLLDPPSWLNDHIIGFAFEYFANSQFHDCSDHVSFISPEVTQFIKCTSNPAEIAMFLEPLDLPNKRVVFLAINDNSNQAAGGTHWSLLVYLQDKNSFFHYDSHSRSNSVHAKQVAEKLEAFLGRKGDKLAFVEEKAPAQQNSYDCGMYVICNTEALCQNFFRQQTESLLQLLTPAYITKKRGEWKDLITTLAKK
HSP90 refold inh = HSP90 refolding inhibition in rabbit reticulocyte lysate; inhibition, % at 5.6 µM; 290,000 compounds, 0.91% hits; luciferase refolding luminescence, 3 h;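 active means inhibition above the screen-wide mean plus 3 SD, computed separately per campaign, cut at about 16% in these data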;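 further: inhibitors lower the luminescence because luciferase stays unfolded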
SENP1 FRET inh = SENP1 (human) catalytic domain inhibition; Q9P0U3; recombinant SENP1 catalytic domain, CyPet-SUMO1-YPet FRET cleavage; inhibition, % at 10 µM; 360,000 compounds, 0.21% hits; AID 624204;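 active means inhibition at least 30% at 10 µM, raw YFP signal under a set limit, fluorescence ratio 0.5 to 1.5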
Target sequence (Q9P0U3 419-644 limits assumed): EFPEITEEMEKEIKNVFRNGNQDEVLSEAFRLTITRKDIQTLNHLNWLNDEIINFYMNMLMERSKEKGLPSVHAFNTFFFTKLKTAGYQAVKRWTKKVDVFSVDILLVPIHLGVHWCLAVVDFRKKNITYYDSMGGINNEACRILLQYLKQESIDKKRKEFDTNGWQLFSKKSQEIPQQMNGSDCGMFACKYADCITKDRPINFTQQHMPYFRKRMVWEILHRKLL
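Controls: no-enzyme wells low, DMSO-plus-enzyme wells high control. Test system: human recombinant His6-tagged SENP1 catalytic domain enzyme. Reagent: SFCypet-SUMO1-SFYpet FRET protein substrate, 25 nM final. Doses: one dose per compound, 10 µM, 0.5% DMSO. Detection: FRET, CFP and YFP emission. Timing: 50 min reaction at room temperature.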
SENP8 block-2 = SENP8 (human) protease inhibition. Q96LD8. recombinant SENP8, Nedd8 substrate fluorescence. inhibition, % at 20 µM. 360,000 compounds, 0.64% hits; in the data active means inhibition mostly above about 40%, no sharp cut-off; inactive means mostly below about 27%
SENP8 confirm = confirmation of human SENP8 protease inhibitors. Recombinant SENP8, Z-RLRGG-aminoluciferin luminescence, 60 min. inhibition, % at 12.5 µM. AID 488912. 6,200 compounds, 40% hits. shares compounds with SENP7 inh;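 active means mean inhibition across replicates above about 50%, limit read from the data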
SENP6 conf = human SENP6 inhibition, confirmed. 6,200 compounds, 58% hits. shares compounds with SENP7 inh. recombinant SENP6, Z-RLRGG-aminoluciferin luminescence. inhibition, % at 12.5 µM
SENP7 confirm = human SENP7 inhibition, confirmed. inhibition, % at 12.5 µM. recombinant SENP7, Z-RLRGG-aminoluciferin luminescence, 40 min. shares compounds with SENP7 inh. AID 488917. 6,200 compounds, 69% hits
Casp3 SENP sel = caspase-3 inhibition (SENP selectivity assay); inhibition, % at 12.5 µM; shares compounds with SENP7 inh; AID 488918; 6,200 compounds, 60% hits; purified caspase-3, Z-DEVD-aminoluciferin luminescence, 60 min;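 active means mean inhibition above about 50%, limit read from the data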
Target sequence (P42574 28-227 limits assumed): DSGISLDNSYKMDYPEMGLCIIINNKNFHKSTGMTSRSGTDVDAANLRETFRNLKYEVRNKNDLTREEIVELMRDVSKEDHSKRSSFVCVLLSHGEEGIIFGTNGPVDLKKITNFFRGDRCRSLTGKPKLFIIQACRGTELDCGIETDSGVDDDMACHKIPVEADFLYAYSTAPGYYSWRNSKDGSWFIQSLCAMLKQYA
Luc interf = luminescence interference (SENP counter-screen) | inhibition, % at 12.5 µM | 6,200 compounds, 39% hits | AID 488919 | Pre-incubated SENP8/Z-RLRGG-aminoluciferin, luciferase luminescence interference | shares compounds with SENP7 inh;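 active means mean inhibition above about 50% when retested at one dose, limit read from the data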
Of the large screens only hits and unclear results are named; the others gave an inactive call (follow-up assays come after a bar, where shown). Sampled rows, rich in hits. Any-hit rate of the full collection: about 2.9%.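 How the source made its calls, unless noted: active means mean inhibition above about 50% in the one-dose retest (limit read from the data); inactive means the rest.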

O=C(Nc1ccon1)c1ccc(Br)s1	none
COc1ccc(C)cc1N(C)C(=O)Cc1c(C(=O)O)n(C)c2ccccc12	none
Oc1nc(Nc2ccccc2)sc1/C=C1\C=Nc2ccccc21	SENP6 block 64, SENP7 inh 51 | SENP8 confirm inactive | SENP6 conf inactive | SENP7 confirm 55 | Casp3 SENP sel inactive | Luc interf inactive
Cc1ccc(S(=O)(=O)CCC(=O)OC(C)C(=O)Nc2ccc(N3CCOCC3)cc2)cc1 (stereo not drawn)	none (no result: HSP90 refold inh)
COc1ccccc1/C=N/Nc1cc(N(C)C)nc(N(C)C)n1	none
c1cc2c3c(cccc3c1)C(N1CCOCC1)=N2	SENP6 block 76.3 | SENP8 confirm inactive | SENP6 conf inactive | SENP7 confirm inactive | Casp3 SENP sel inactive | Luc interf inactive
COc1ccc(/C=C/c2nc(-c3ccccc3O)n[nH]2)cc1OC	SENP6 block 67 | SENP8 confirm 65 | SENP6 conf 63 | SENP7 confirm 85 | Casp3 SENP sel inactive | Luc interf inactive
CC(C)[C@H](NC(=O)c1c(F)cccc1F)C(=O)Nc1cccc(Br)c1	none
c1cncc(-c2noc(-c3ccc4ccccc4c3)n2)c1	SENP6 block 90, SENP7 inh 91, SENP8 block-1 83 | SENP8 confirm 56 | SENP6 conf 69 | SENP7 confirm 94 | Casp3 SENP sel 75 | Luc interf inactive
CCOc1ccccc1/C=N/Nc1ccccc1[N+](=O)[O-]	none
CCn1c(SCC(=O)O)nnc1-c1ccccc1	none
C[C@@H]1CN([C@H](C)CO)C(=O)c2cccc(NC(=O)Nc3ccc(F)cc3)c2O[C@H]1CN(C)C(=O)Nc1ccc(C(F)(F)F)cc1	none (no result: HSP90 refold inh)
COc1ccc(-c2nc(C#N)c(N3CCCCCC3)o2)cc1	SENP7 inh 84 | SENP8 confirm inactive | SENP6 conf inactive | SENP7 confirm inactive | Casp3 SENP sel inactive | Luc interf inactive
Cc1ccc2nc3sc(C(=O)N4CCOCC4)c(N)c3cc2c1	none
Cc1ccc(CNc2ccc3c(c2)nc(C)n3C)cc1	none
O=C(Nc1cccc([N+](=O)[O-])c1)c1ccc2ccccc2c1O	SENP6 block 90, SENP7 inh 92, SENP8 block-1 92 | SENP8 confirm inactive | SENP6 conf inactive | SENP7 confirm inactive | Casp3 SENP sel inactive | Luc interf inactive
CN1CCc2nc(SCc3ccc(Cl)cc3)c(C#N)c(-c3cccs3)c2C1	SENP6 block 76, SENP8 block-1 69 (no result: SENP1 FRET inh, SENP8 block-2) | SENP8 confirm inactive | SENP6 conf inactive | SENP7 confirm inactive | Casp3 SENP sel inactive | Luc interf inactive
CCN1CCN(c2ccc(S(=O)(=O)N3CCCCC3)cc2NC(=O)c2cc3ccccc3o2)CC1	none (no result: HSP90 refold inh)
COc1ccc(-c2noc(-c3cccnc3)n2)cc1OC	none
CCN1CCN(S(=O)(=O)c2ccc(Cl)c(C(=O)NCc3nc4ccccc4[nH]3)c2)CC1	none (no result: HSP90 refold inh)
COc1ccc(/C=N/Nc2nccnc2Cl)c(OC)c1	SENP6 block 93, SENP7 inh 98, SENP8 block-1 91 | SENP8 confirm 96 | SENP6 conf 97 | SENP7 confirm 103 | Casp3 SENP sel 98 | Luc interf 95
Clc1ccc(-c2cccs2)nn1	none
O=C(Nc1nc2ccc(F)cc2s1)c1cccs1	SENP6 block 91, SENP7 inh 95, SENP8 block-1 92 | SENP8 confirm 67 | SENP6 conf 96 | SENP7 confirm 103 | Casp3 SENP sel 93 | Luc interf 81
O=C(Nc1ccc2c(c1)oc1ccccc12)c1ccc(Br)o1	SENP7 inh 77 | SENP8 confirm inactive | SENP6 conf inactive | SENP7 confirm inactive | Casp3 SENP sel inactive | Luc interf inactive
COc1ccccc1-c1nnc(Nc2nc3c(OC)cccc3s2)o1	SENP7 inh 76 | SENP8 confirm inactive | SENP6 conf inactive | SENP7 confirm inactive | Casp3 SENP sel inactive | Luc interf inactive
O=C(Nc1ccccn1)c1ccc2ccccc2c1O	SENP6 block 63 | SENP8 confirm inactive | SENP6 conf inactive | SENP7 confirm 76 | Casp3 SENP sel 63 | Luc interf 59
O=C(Nc1cccnc1)c1cc(-c2ccc(F)cc2)on1	SENP6 block 64, SENP7 inh 76, SENP8 block-1 56 | SENP8 confirm inactive | SENP6 conf inactive | SENP7 confirm inactive | Casp3 SENP sel inactive | Luc interf inactive
COC(=O)Cc1ccc(NC(=O)c2ccc(Br)o2)cc1	SENP6 block 51 | SENP8 confirm inactive | SENP6 conf inactive | SENP7 confirm 68 | Casp3 SENP sel 70 | Luc interf inactive
Cc1ccc(NC(=O)CN2CCc3cc4c(cc3C2)OCCCO4)cc1C	none
COc1ccc(CNc2nc3ccccc3n2C)c(O)c1	SENP6 block 64, SENP7 inh 68 | SENP8 confirm 67 | SENP6 conf 65 | SENP7 confirm 90 | Casp3 SENP sel 73 | Luc interf 71
COc1ccc(C(=O)CC(=O)c2ccccc2O)cc1	SENP6 block 51.1 | SENP8 confirm inactive | SENP6 conf inactive | SENP7 confirm 82.7 | Casp3 SENP sel inactive | Luc interf 53.9
COc1ccccc1/C=C/C(=O)Nc1ccc2c(c1)OCCO2	SENP6 block 67, SENP7 inh 60, SENP8 block-1 52 | SENP8 confirm 68 | SENP6 conf 66 | SENP7 confirm 86 | Casp3 SENP sel inactive | Luc interf 63
COc1ccc(NC(=O)c2sc(NC(=O)COc3ccccc3)nc2C)cc1	SENP6 block 67.6, SENP8 block-1 58.8 | SENP8 confirm inactive | SENP6 conf 53.5 | SENP7 confirm 96.1 | Casp3 SENP sel 81.7 | Luc interf inactive

High-throughput results: PubChem BioAssay, several laboratories
